In ChEMBL document CHEMBL4715736, “Identification of anticancer agents based on the thieno[2,3-b]pyridine and 1H-pyrazole molecular scaffolds” (2016):

Columns and labels:
Assay type in all cases: functional
HCT-116 = assay: Growth inhibition of human HCT-116 cells assessed as cell growth at 10 uM incubated for 48 hrs by sulforhodamine B assay relative to control; conditions: read-out: Activity
How it was run: (§1)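 Submitted to the NCI Developmental Therapeutics Program for the NCI60 human tumour cell line panel. First screen at a single 10 µM concentration. Read-out is growth relative to untreated control cells set at 100%.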

HOP-62 = assay: Growth inhibition of human HOP-62 cells assessed as cell growth at 10 uM incubated for 48 hrs by sulforhodamine B assay relative to control; conditions: read-out: Activity; how it was run: as §1
TK-10 [1] = assay: Growth inhibition of human TK-10 cells assessed as cell growth at 10 uM incubated for 48 hrs by sulforhodamine B assay relative to control; conditions: read-out: Activity
How it was run: (§2)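 Run by the NCI Developmental Therapeutics Program as part of its 60-line human tumour panel. Each compound tested at a single 10 µM dose. Growth expressed as % relative to untreated control cells (100%).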

Malme-3M [2] = assay: Growth inhibition of human Malme-3M cells assessed as cell growth at 0.01 uM incubated for 48 hrs by sulforhodamine B assay relative to control; conditions: read-out: Activity
SNB-75 = assay: Growth inhibition of human SNB-75 cells assessed as cell growth at 10 uM incubated for 48 hrs by sulforhodamine B assay relative to control; conditions: read-out: Activity; how it was run: as §2
SK-OV-3 [3] = assay: Growth inhibition of human SK-OV-3 cells assessed as cell growth at 10 uM incubated for 48 hrs by sulforhodamine B assay relative to control; conditions: read-out: Activity; how it was run: as §2
BT-549 [4] = assay: Growth inhibition of human BT-549 cells assessed as cell growth at 10 uM incubated for 48 hrs by sulforhodamine B assay relative to control; conditions: read-out: Activity
How it was run: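 NCI Developmental Therapeutics Program NCI60 human tumour cell line panel, one-dose primary screen with every compound at 10 µM. Growth is expressed as % of untreated control cells (100%).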

SN12C = assay: Growth inhibition of human SN12C cells assessed as cell growth at 10 uM incubated for 48 hrs by sulforhodamine B assay relative to control; conditions: read-out: Activity; how it was run: as §2
NCI-H522 [5] = assay: Growth inhibition of human NCI-H522 cells assessed as cell growth at 10 uM incubated for 48 hrs by sulforhodamine B assay relative to control; conditions: read-out: Activity; how it was run: as §1
BT-549 [6] = assay: Growth inhibition of human BT-549 cells assessed as cell growth at 100 uM incubated for 48 hrs by sulforhodamine B assay relative to control; conditions: read-out: Activity
HT-29 = assay: Growth inhibition of human HT-29 cells assessed as cell growth at 10 uM incubated for 48 hrs by sulforhodamine B assay relative to control; conditions: read-out: Activity; how it was run: as §1
NCI-H226 = assay: Growth inhibition of human NCI-H226 cells assessed as cell growth at 10 uM incubated for 48 hrs by sulforhodamine B assay relative to control; conditions: read-out: Activity; how it was run: as §1
SK-OV-3 [7] = assay: Growth inhibition of human SK-OV-3 cells incubated for 48 hrs by sulforhodamine B assay
How it was run: (§3)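 NCI DTP 60-line human tumour panel. Dose-response curves were run only for ligands active in the initial 10 µM screen. GI50 (concentration giving 50% of maximal inhibition of proliferation) and TGI (concentration giving total growth inhibition) were derived from these curves.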

UO-31 = assay: Growth inhibition of human UO-31 cells assessed as cell growth at 10 uM incubated for 48 hrs by sulforhodamine B assay relative to control; conditions: read-out: Activity; how it was run: as §2
SNB-19 = assay: Growth inhibition of human SNB-19 cells assessed as cell growth at 10 uM incubated for 48 hrs by sulforhodamine B assay relative to control; conditions: read-out: Activity; how it was run: as §2
NCI-H460 [8] = assay: Growth inhibition of human NCI-H460 cells assessed as cell growth at 1 uM incubated for 48 hrs by sulforhodamine B assay relative to control; conditions: read-out: Activity
NCI-H522 [9] = assay: Growth inhibition of human NCI-H522 cells assessed as cell growth at 1 uM incubated for 48 hrs by sulforhodamine B assay relative to control; conditions: read-out: Activity
SR = assay: Growth inhibition of human SR cells assessed as cell growth at 10 uM incubated for 48 hrs by sulforhodamine B assay relative to control; conditions: read-out: Activity; how it was run: as §2
SF-539 = assay: Growth inhibition of human SF-539 cells incubated for 48 hrs by sulforhodamine B assay; how it was run: as §3
Malme-3M [10] = assay: Growth inhibition of human Malme-3M cells assessed as cell growth at 10 uM incubated for 48 hrs by sulforhodamine B assay relative to control; conditions: read-out: Activity; how it was run: as §1
RXF 393 = assay: Growth inhibition of human RXF 393 cells assessed as cell growth at 10 uM incubated for 48 hrs by sulforhodamine B assay relative to control; conditions: read-out: Activity; how it was run: as §2
SK-MEL-2 = assay: Growth inhibition of human SK-MEL-2 cells assessed as cell growth at 10 uM incubated for 48 hrs by sulforhodamine B assay relative to control; conditions: read-out: Activity; how it was run: as §2
NCI-H460 [11] = assay: Growth inhibition of human NCI-H460 cells assessed as cell growth at 10 uM incubated for 48 hrs by sulforhodamine B assay relative to control; conditions: read-out: Activity; how it was run: as §1
UACC-257 = assay: Growth inhibition of human UACC-257 cells assessed as cell growth at 10 uM incubated for 48 hrs by sulforhodamine B assay relative to control; conditions: read-out: Activity; how it was run: as §2
MOLT-4 = assay: Growth inhibition of human MOLT-4 cells assessed as cell growth at 10 uM incubated for 48 hrs by sulforhodamine B assay relative to control; conditions: read-out: Activity; how it was run: as §1
TK-10 [12] = assay: Growth inhibition of human TK-10 cells assessed as cell growth at 1 uM incubated for 48 hrs by sulforhodamine B assay relative to control; conditions: read-out: Activity
A498 = assay: Growth inhibition of human A498 cells assessed as cell growth at 10 uM incubated for 48 hrs by sulforhodamine B assay relative to control; conditions: read-out: Activity
How it was run: (§4)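 NCI Developmental Therapeutics Program NCI60 panel. Compounds that were active in the 10 µM one-dose screen went on to dose–response testing. Growth at each concentration is expressed relative to untreated control (100%). GI50 (concentration giving 50% of maximal inhibition of proliferation) and TGI (concentration giving total growth inhibition) were derived from the curves.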

M14 = assay: Growth inhibition of human M14 cells assessed as cell growth at 10 uM incubated for 48 hrs by sulforhodamine B assay relative to control; conditions: read-out: Activity; how it was run: as §1
MDA-MB-468 = assay: Growth inhibition of human MDA-MB-468 cells assessed as cell growth at 0.01 uM incubated for 48 hrs by sulforhodamine B assay relative to control; conditions: read-out: Activity
SK-MEL-5 = assay: Growth inhibition of human SK-MEL-5 cells assessed as cell growth at 10 uM incubated for 48 hrs by sulforhodamine B assay relative to control; conditions: read-out: Activity; how it was run: as §2
KM12 = assay: Growth inhibition of human KM12 cells assessed as cell growth at 10 uM incubated for 48 hrs by sulforhodamine B assay relative to control; conditions: read-out: Activity; how it was run: as §1
HCT-15 = assay: Growth inhibition of human HCT-15 cells assessed as cell growth at 10 uM incubated for 48 hrs by sulforhodamine B assay relative to control; conditions: read-out: Activity; how it was run: as §1
786-0 = assay: Growth inhibition of human 786-0 cells assessed as cell growth at 10 uM incubated for 48 hrs by sulforhodamine B assay relative to control; conditions: read-out: Activity; how it was run: as §4
CAKI-1 = assay: Growth inhibition of human CAKI-1 cells assessed as cell growth at 10 uM incubated for 48 hrs by sulforhodamine B assay relative to control; conditions: read-out: Activity; how it was run: as §4
[13] = read-out: LC50 (the source's name)

Structure (SMILES): Nc1c(C(=O)Nc2ccccc2)sc2nc3c(cc12)CN(Cc1ccccc1)CC3
- growth at 10 µM (HCT-116): 51%
- growth at 10 µM (HOP-62): 26%
- growth at 10 µM (TK-10 [1]): 19%
- growth at 0.01 µM (Malme-3M [2]): 87%
- growth at 10 µM (SNB-75): -54%
- growth at 10 µM (SK-OV-3 [3]): 12%
- growth at 10 µM (BT-549 [4]): 65%
- growth at 10 µM (SN12C): 66%
- growth at 10 µM (NCI-H522 [5]): 70%
- growth at 100 µM (BT-549 [6]): -2%
- growth at 10 µM (HT-29): 77%
- growth at 10 µM (NCI-H226): 31%
- GI50 (SK-OV-3 [7]): 3.53 µM
- TGI (SK-OV-3 [7]): > 100 µM
- CC50 (SK-OV-3 [7]; [13]): > 100 µM
- growth at 10 µM (UO-31): 41%
- growth at 10 µM (SNB-19): 59%
- growth at 1 µM (NCI-H460 [8]): 91%
- growth at 1 µM (NCI-H522 [9]): 91%
- growth at 10 µM (SR): 54%
- GI50 (SF-539): 2.78 µM
- TGI (SF-539): > 100 µM
- CC50 (SF-539; [13]): > 100 µM
- growth at 10 µM (Malme-3M [10]): 23%
- growth at 10 µM (RXF 393): 12%
- growth at 10 µM (SK-MEL-2): 70%
- growth at 10 µM (NCI-H460 [11]): 44%
- growth at 10 µM (UACC-257): 67%
- growth at 10 µM (MOLT-4): 81%
- growth at 1 µM (TK-10 [12]): 100%
- growth at 10 µM (A498): -17%
- growth at 10 µM (M14): 64%
- growth at 0.01 µM (MDA-MB-468): 96%
- growth at 10 µM (SK-MEL-5): 49%
- growth at 10 µM (KM12): 60%
- growth at 10 µM (HCT-15): 66%
- growth at 10 µM (786-0): 54%
- growth at 10 µM (CAKI-1): 56%
